# Most compounds without a hit are left out; they make up all but 6.5% or so of the library.
# Candida biofilm: kills Candida albicans biofilms. actives 0.14% (n = 85,000). inhibition, % at 6 µM. AID 834. C. albicans biofilm + clotrimazole, Alamar Blue;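 active = inhibition above 20%; inactive = inhibition below 20%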;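 also: preformed 24 hr biofilms exposed to compound for 48 hr; 0% = biofilm without compound and 100% = blank killed by clotrimazole plus chlorhexidine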
# PostGolgi yeast: growth inhibition of a yeast mutant, post-Golgi transport screen | post-Golgi transport phenotypic cell assay | inhibition, % at 10 µM | actives 0.9% (n = 98,000) | AID 739;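 also: yeast cells grown in 1536-well plates; yeast grown about 18 h at 30C before absorbance read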
# PostGolgi ctrl: inhibits growth of the yeast control strain; efflux-deficient yeast background strain, growth absorbance A615, 16 h; inhibition, % at 10 µM; actives 5% (n = 98,000)
# PTK2B oligo ant: Pyk2 (human) oligomerization antagonism; actives 0.83% (n = 99,000); Q293 cells, Pyk2 FERM NanoBiT luminescence; stronger effect = lower value; Q14289; z-score (the deposit names both 25 µM and 10 µM);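 active = Z-score of -3 or lower, scaled per plate to the spread of control and sample wells; inactive = z-score above -3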;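 also: negative z-score means lost luminescence so less FERM oligomerization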
# E coli WT exp: blocks growth of wild type E. coli BW25113; growth inhibition, % at 100 µM; actives 0.15% (n = 98,000); OD600 absorbance;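 active = growth inhibition above about 50% at one test dose, limit read from the data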;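 also: growth measured after 20 h incubation at 37 °C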
# tolC growth inh: growth inhibitors of E. coli BW25113 tolC mutant | OD615 | growth inhibition, % at 10 µM (by protocol) | actives 2.2% (n = 65,000) | AID 573;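 active = growth inhibition at or above a cutoff equal to the mean over every tested compound plus 3 SD, cut at about 60% in these data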;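 also: growth measured after 20 h incubation at 37 °C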
#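 Doses: one dose of 10 µM final / Material: E. coli BW25113 ΔtolC::kan, tolC deletion mutant strain / Buffer or medium: LB with kanamycin 50 µg/mL / Evaluation: percent growth inhibition / Detection: optical density read at 615 nm / Incubation: 37 °C, 20 h exposure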
# Numbers without * were called inactive; x = no result shown. Rule as the data show it, unless noted: active = inhibition above about 30%; inactive = the rest.
SMILES,Candida biofilm,PostGolgi yeast,PostGolgi ctrl,PTK2B oligo ant,E coli WT exp,tolC growth inh
C(=C\c1ccccc1)/CSc1nnc(-c2cccnc2)o1,x,-9,33*,0.17,5,13
COc1ccc(C2C(=O)N(CCc3ccccc3)CC(=O)N2C2CCCCC2)cc1 (stereo not drawn),5,-6,20,0.07,0,x
Cc1ccc(NS(=O)(=O)c2cc(C(=O)N3CCc4ccccc4C3)ccc2Cl)cc1,x,35*,64*,-1,-11,x
O=C(COC(=O)c1ccccn1)Nc1cc(Cl)ccc1Cl,2,0,0,0.62,2,-7
Cc1ccc(NC(=O)c2cccc(N3C(=O)CCC3=O)c2)nc1,9,3,5,-0.1,4,1
O=C(Cn1cnc2c(cnn2-c2ccccc2)c1=O)OCc1ccccc1,7,-4,-1,0.42,1,-19
COc1ccc(C)cc1S(=O)(=O)N1CCN(S(=O)(=O)c2cc(C)ccc2OC)C(C)C1 (stereo not drawn),0,-7,5,-1,-6,23
c1ccc(-c2nc(N3CCCCCC3)nc(-n3ccnc3)n2)cc1,7,62*,72*,-1.8,3,98*
Cc1nn(C/C(C#N)=N\O)c(C)[n+]1N,4,-3,27,0.36,-12,-17
Cc1ccc(S(=O)(=O)NC2=C(N3CCN(c4ccccc4F)CC3)C(=O)c3ccccc3C2=O)cc1,x,-11,19,-0.47,-19,x
COCCCNc1ncnc2nc[nH]c12,5,-2,1,x,2,-8
C=C(C)Cn1c(CCCNC(=O)C(C)(C)C)nc2ccccc21,x,2,4,0.19,6,-3
CC(=O)N1c2c(ccc3ccccc23)C(C)CC12CCCCC2 (stereo not drawn),3,8,38*,-2.1,-9,x
O=C(NC12CC3CC(CC(C3)C1)C2)c1ccc(COc2ccc(Cl)cc2[N+](=O)[O-])o1,x,4,51*,-0.06,-12,x
COC(=O)c1sccc1NC(=O)c1csc(C)c1,3,8,5,-0.52,3,98*
CC(C)[C@@H]1CC[C@@H](C)c2c(-c3ccccc3)n[nH]c21,x,5,41*,-0.59,1,x
COc1ccc(-c2noc(CSc3nc4ccccc4c(=O)n3-c3ccc(C)cc3)n2)cc1,x,11,26,x,-24,x
O=C(NCc1ccncc1)C(=O)NCC(c1ccco1)N1CCN(c2ccc(F)cc2)CC1 (stereo not drawn),x,x,x,-0.21,x,x
NC(=O)c1ccc(C(F)(F)F)n(Cc2ccccc2Cl)c1=O,x,2,44*,-1.1,-8,x
CCCSC1=C(C#N)C(c2ccccc2C)CC(=O)N1 (stereo not drawn),6,0,11,-0.17,5,-3
CSc1nc(SCC(=O)NCc2ccco2)c2c3c(sc2n1)COC(C)(C)C3,8,21,28,-0.95,-3,18
c1ccc(Cn2nnc3c(N4CCOCC4)ncnc32)cc1,x,-2,6,x,6,1
CCc1ccccc1N(CC)C(=O)CCc1nc(-c2ccc(C)cc2)no1,4,-7,23,-3*,3,95*
CCOC(=O)Cn1nnc2c(sc3nc4c(c(-c5ccc(Cl)cc5)c32)CCC4)c1=O,x,-5,34*,-1.4,-18,x
Cc1cc(NC(=O)CSc2ncccn2)no1,2,x,x,-0.12,x,x
SMILES,Candida biofilm,PostGolgi yeast,PostGolgi ctrl,PTK2B oligo ant,E coli WT exp,tolC growth inh
COC(=O)CCS(=O)(=O)c1nc(-c2ccccc2)cc(C(F)(F)F)n1,8,0,57*,-2.5,-1,x
CC(=O)c1ccc(OCC(O)CN2CC(C)OC(C)C2)cc1 (stereo not drawn),9,1,-1,-0.07,1,-3
Cc1ccc(-c2nn(CC(=O)NCCN3CCOCC3)c(=O)c3ccccc23)cc1,12,-4,-1,1.1,10,4
Cc1ccc(C(=O)N/N=C/c2ccc([N+](=O)[O-])s2)cc1,5,-6,7,-0.26,8,x
CC(=O)Nc1cc(C(C)(C)C)c(O)c(C(C)(C)C)c1,68*,-8,33*,-0.15,0,x
O=C1C2ON(c3ccc(Br)cc3)C(c3cccnc3)C2C(=O)N1C1CCCCC1 (stereo not drawn),x,102*,85*,0.11,-3,8
COc1cc(C(=O)Nc2cccc3cccnc23)cc(OC)c1OC,-3,32*,5,-0.45,-1,x
O=C(NC1(C(=O)NC2CCCCC2)CCCCC1)c1ccccn1,6,-7,32*,1.1,3,x
COCCC(=O)NC12CC3CC(CC(C3)C1)C2,-8,-7,35*,0.08,9,-8
COC(=O)c1sccc1NC(=O)c1ccc(Cl)s1,6,18,11,-0.33,-9,72*
COc1cc(C2=NOC(C(=O)Nc3ccc(C)cc3)C2)cc(OC)c1OC (stereo not drawn),3,15,31*,-0.48,-2,-4
N#Cc1cn(Cc2cccc(Cl)c2)c2ccccc12,1,-3,24,-1.4,2,97*
Cc1sc2nc(CSc3nnc(Cc4cccs4)n3C3CCCCC3)[nH]c(=O)c2c1C,1,7,-4,-0.46,3,38
Cc1ccc(-n2ncc(C#N)c2/N=C/N(C)C)cc1,-4,-4,33*,-0.36,11,14
O=c1c2ccccc2nc(/C=C/c2ccc([N+](=O)[O-])o2)n1CCCO,x,91*,62*,-0.47,31,x
CO/N=C(/CNC(=O)c1ccc(Cl)cc1Cl)c1ccc(Cl)cc1,x,2,18,0.52,-7,x
Cc1sc2c(=O)n3c(nc2c1C(=O)NC1CCCCC1)CCCCC3,-5,20,25,-0.82,-9,x
CCOC(=O)Nc1ccc2c(c1)N(C(=O)N1CCN(C)CC1)c1ccccc1S2,1,-2,9,-1.9,5,65*
FC(F)(F)c1cc(-c2ccc(Cl)cc2)nc2ncnn12,3,-2,3,-0.4,-2,x
COCCn1c(=S)[nH]c2cc(C(=O)NC(C)C)ccc2c1=O,x,4,-2,0.67,-5,x
Cc1ccc(-n2c(-c3c(-c4ccccc4)noc3C)n[nH]c2=S)cc1,1,-1,13,1.2,4,x
CC(C)c1ccc(OCc2ccc(C(=O)N3CCN(c4ccccn4)CC3)cc2)cc1,5,-4,18,0.56,-15,86*
COc1ccc(OC)c(NC(=O)c2nnn(Cc3ccccc3C)c2N)c1,x,-10,34*,-1.2,-3,18
CN(C)c1nc(N2CCCCC2)nc(N2CCCCC2)n1,8,x,x,x,x,3
COc1cc(NS(=O)(=O)c2ccc(NC(C)=O)cc2)nc(OC)n1,3,4,21,1.4,-8,x

# Screening results from PubChem BioAssay.
